≈ marks a conversion by molar mass, not a printed value.
Legend:
Type in all cases: functional
Providencia stuartii = assay: Antibacterial activity tested against Providencia stuartii CNUR 5
Outline: (§1)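 MICs (µg/mL) determined by conventional agar dilution against a panel of eight Gram-negative and five Gram-positive reference strains.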

Escherichia coli [1] = assay: Antibacterial activity tested against Escherichia coli ISF 432; outline: as §1
Enterobacter cloacae = assay: Antibacterial activity tested against Enterobacter cloacae OMNFI 174
[2] = system: Staphylococcus epidermidis; assay: Antibacterial activity tested against Staphylococcus epidermidis CPHL A2; outline: as §1
Staphylococcus aureus [3] = assay: Antibacterial activity against Staphylococcus aureus ATCC 6538; outline: as §1
[4] = Geometric mean of antibacterial activity (Gram -ve bacteria) of the compound
Outline: (§2)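 Geometric means calculated from agar-dilution MICs (µg/mL), taken separately across the five Gram-positive and the eight Gram-negative panel strains.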

Klebsiella pneumoniae = assay: Antibacterial activity tested against Klebsiella pneumoniae (Klebsiella pneumoniae) ATCC 10031; outline: as §1
[5] = system: Staphylococcus epidermidis; assay: Antibacterial activity tested against Staphylococcus epidermidis HCF Berset C; outline: as §1
Staphylococcus aureus [6] = assay: Antibacterial activity against Staphylococcus aureus MPR 5; outline: as §1
Proteus vulgaris = assay: Antibacterial activity tested against Proteus vulgaris CNUR 5; outline: as §1
Escherichia coli [7] = assay: Antibacterial activity tested against Escherichia coli ATCC 8739; outline: as §1
Enterococcus faecalis = assay: Antibacterial activity tested against Streptococcus faecalis LEP Br; outline: as §1
Bacteria = assay: Geometric mean of antibacterial activity (Gram +ve bacteria) of the compound; outline: as §2
Pseudomonas aeruginosa = assay: Antibacterial activity tested against P. ae (Pseudomonas aeruginosa) ATCC 9027; outline: as §1
Shigella = assay: Antibacterial activity tested against Shigella enteritidis; outline: as §1

| Compound | MIC (Providencia stuartii) | MIC (Escherichia coli [1]) | MIC (Enterobacter cloacae) | MIC [2] | MIC (Staphylococcus aureus [3]) | Geometric mean [4] | MIC (Klebsiella pneumoniae) | MIC [5] | MIC (Staphylococcus aureus [6]) | MIC (Proteus vulgaris) | MIC (Escherichia coli [7]) | MIC (Enterococcus faecalis) | Geometric mean (Bacteria) | MIC (Pseudomonas aeruginosa) | MIC (Shigella) |
| --- | --- | --- | --- | --- | --- | --- | --- | --- | --- | --- | --- | --- | --- | --- | --- |
| Cc1c(N2CCCCC2)c(F)cc2c(=O)c(C(=O)O)cn(C3CC3)c12 | 2 µg/mL (≈ 5.81 µM) | 0.03 µg/mL (≈ 0.0871 µM) | 16 µg/mL (≈ 46.5 µM) | 0.03 µg/mL (≈ 0.0871 µM) | 0.03 µg/mL (≈ 0.0871 µM) | 0.591 | 0.125 µg/mL (≈ 0.363 µM) | 0.03 µg/mL (≈ 0.0871 µM) | 0.03 µg/mL (≈ 0.0871 µM) | 2 µg/mL (≈ 5.81 µM) | 0.125 µg/mL (≈ 0.363 µM) | 0.25 µg/mL (≈ 0.726 µM) | 0.046 | 1 µg/mL (≈ 2.9 µM) | 0.5 µg/mL (≈ 1.45 µM) |
| Cc1c(N2CCCC(CO)C2)c(N)cc2c(=O)c(C(=O)O)cn(C3CC3)c12 (stereo not given) | 4 µg/mL (≈ 10.8 µM) | 0.016 µg/mL (≈ 0.0431 µM) | 2 µg/mL (≈ 5.38 µM) | 0.25 µg/mL (≈ 0.673 µM) | 0.125 µg/mL (≈ 0.337 µM) | 0.504 | 0.016 µg/mL (≈ 0.0431 µM) | 0.25 µg/mL (≈ 0.673 µM) | 0.125 µg/mL (≈ 0.337 µM) | 64 µg/mL (≈ 172 µM) | 0.016 µg/mL (≈ 0.0431 µM) | 2 µg/mL (≈ 5.38 µM) | 0.287 | 2 µg/mL (≈ 5.38 µM) | 1 µg/mL (≈ 2.69 µM) |
| Cc1c(N2CCN(C)CC2)c(N)cc2c(=O)c(C(=O)O)cn(-c3ccc(O)cc3)c12 | 8 µg/mL (≈ 19.6 µM) | 0.125 µg/mL (≈ 0.306 µM) | 8 µg/mL (≈ 19.6 µM) | 8 µg/mL (≈ 19.6 µM) | 16 µg/mL (≈ 39.2 µM) | 2.378 | 0.25 µg/mL (≈ 0.612 µM) | 16 µg/mL (≈ 39.2 µM) | 16 µg/mL (≈ 39.2 µM) | > 128 µg/mL | 0.125 µg/mL (≈ 0.306 µM) | 64 µg/mL (≈ 157 µM) | 18.37 | 8 µg/mL (≈ 19.6 µM) | 4 µg/mL (≈ 9.79 µM) |
| Cc1c(N2CCC(C)CC2)c(N(C)C)cc2c(=O)c(C(=O)O)cn(C3CC3)c12 | 64 µg/mL (≈ 167 µM) | 64 µg/mL (≈ 167 µM) | 64 µg/mL (≈ 167 µM) | 32 µg/mL (≈ 83.4 µM) | 64 µg/mL (≈ 167 µM) | 64 | 64 µg/mL (≈ 167 µM) | 8 µg/mL (≈ 20.9 µM) | 16 µg/mL (≈ 41.7 µM) | 64 µg/mL (≈ 167 µM) | 64 µg/mL (≈ 167 µM) | 32 µg/mL (≈ 83.4 µM) | 24.251 | 64 µg/mL (≈ 167 µM) | 64 µg/mL (≈ 167 µM) |
| Cc1c(N2CCN(C)CC2)c(N)cc2c(=O)c(C(=O)O)cn(-c3ccc(F)cc3)c12 | 16 µg/mL (≈ 39 µM) | 1 µg/mL (≈ 2.44 µM) | 16 µg/mL (≈ 39 µM) | 128 µg/mL (≈ 312 µM) | 64 µg/mL (≈ 156 µM) | 9.513 | 1 µg/mL (≈ 2.44 µM) | 128 µg/mL (≈ 312 µM) | 128 µg/mL (≈ 312 µM) | > 128 µg/mL | 1 µg/mL (≈ 2.44 µM) | 128 µg/mL (≈ 312 µM) | 111.43 | 128 µg/mL (≈ 312 µM) | 16 µg/mL (≈ 39 µM) |
| Cc1c(N2CCCCCC2)c(N)cc2c(=O)c(C(=O)O)cn(C3CC3)c12 | 0.5 µg/mL (≈ 1.41 µM) | 0.03 µg/mL (≈ 0.0844 µM) | 1 µg/mL (≈ 2.81 µM) | 0.25 µg/mL (≈ 0.703 µM) | 0.125 µg/mL (≈ 0.352 µM) | 0.763 | 0.03 µg/mL (≈ 0.0844 µM) | 0.2 µg/mL (≈ 0.563 µM) | 0.125 µg/mL (≈ 0.352 µM) | 32 µg/mL (≈ 90 µM) | 2 µg/mL (≈ 5.63 µM) | 2 µg/mL (≈ 5.63 µM) | 0.275 | 4 µg/mL (≈ 11.3 µM) | 1 µg/mL (≈ 2.81 µM) |
| Cc1c(N2CC(C)OC(C)C2)c(N)cc2c(=O)c(C(=O)O)cn(C3CC3)c12 (stereo not given) | 0.5 µg/mL (≈ 1.35 µM) | 0.03 µg/mL (≈ 0.0808 µM) | 1 µg/mL (≈ 2.69 µM) | 0.06 µg/mL (≈ 0.162 µM) | 0.06 µg/mL (≈ 0.162 µM) | 0.451 | 0.03 µg/mL (≈ 0.0808 µM) | 0.125 µg/mL (≈ 0.337 µM) | 0.06 µg/mL (≈ 0.162 µM) | 16 µg/mL (≈ 43.1 µM) | 0.06 µg/mL (≈ 0.162 µM) | 1 µg/mL (≈ 2.69 µM) | 0.122 | 4 µg/mL (≈ 10.8 µM) | 1 µg/mL (≈ 2.69 µM) |
| Nc1cc2c(=O)c(C(=O)O)cn(C3CC3)c2cc1N1CCc2ccccc2C1 | 128 µg/mL (≈ 341 µM) | 32 µg/mL (≈ 85.2 µM) | 128 µg/mL (≈ 341 µM) | 16 µg/mL (≈ 42.6 µM) | 128 µg/mL (≈ 341 µM) | 107.635 | 128 µg/mL (≈ 341 µM) | 16 µg/mL (≈ 42.6 µM) | 4 µg/mL (≈ 10.7 µM) | 128 µg/mL (≈ 341 µM) | 128 µg/mL (≈ 341 µM) | 128 µg/mL (≈ 341 µM) | 27.857 | 128 µg/mL (≈ 341 µM) | 128 µg/mL (≈ 341 µM) |
| CC1CN(c2cc3c(cc2N)c(=O)c(C(=O)O)cn3C2CC2)CCS1 (stereo not given) | 1 µg/mL (≈ 2.78 µM) | 0.03 µg/mL (≈ 0.0835 µM) | 0.5 µg/mL (≈ 1.39 µM) | 1 µg/mL (≈ 2.78 µM) | 0.5 µg/mL (≈ 1.39 µM) | 0.451 | 0.03 µg/mL (≈ 0.0835 µM) | 2 µg/mL (≈ 5.56 µM) | 0.5 µg/mL (≈ 1.39 µM) | 128 µg/mL (≈ 356 µM) | 0.03 µg/mL (≈ 0.0835 µM) | 8 µg/mL (≈ 22.3 µM) | 1.32 | 2 µg/mL (≈ 5.56 µM) | 0.5 µg/mL (≈ 1.39 µM) |
| Cc1c(N2CC=CCC2)c(N)cc2c(=O)c(C(=O)O)cn(C3CC3)c12 | > 128 µg/mL | 1 µg/mL (≈ 2.95 µM) | > 128 µg/mL | > 128 µg/mL | > 128 µg/mL | 20.749 | 1 µg/mL (≈ 2.95 µM) | > 128 µg/mL | > 128 µg/mL | > 128 µg/mL | 1 µg/mL (≈ 2.95 µM) | > 128 µg/mL | 128 | > 128 µg/mL | > 128 µg/mL |
| CN1CCN(c2cc3c(cc2N)c(=O)c(C(=O)O)cn3-c2ccc(F)cc2)CC1 | 4 µg/mL (≈ 10.1 µM) | 0.125 µg/mL (≈ 0.315 µM) | 4 µg/mL (≈ 10.1 µM) | 8 µg/mL (≈ 20.2 µM) | 8 µg/mL (≈ 20.2 µM) | 1.834 | 0.125 µg/mL (≈ 0.315 µM) | 8 µg/mL (≈ 20.2 µM) | 4 µg/mL (≈ 10.1 µM) | 128 µg/mL (≈ 323 µM) | 0.125 µg/mL (≈ 0.315 µM) | 64 µg/mL (≈ 161 µM) | 10.556 | 8 µg/mL (≈ 20.2 µM) | 4 µg/mL (≈ 10.1 µM) |
| Cc1c(N2CC(C)NC(C)C2)c(N)cc2c(=O)c(C(=O)O)cn(C3CC3)c12 (stereo not given) | 2 µg/mL (≈ 5.4 µM) | 0.03 µg/mL (≈ 0.081 µM) | 0.5 µg/mL (≈ 1.35 µM) | 1 µg/mL (≈ 2.7 µM) | 1 µg/mL (≈ 2.7 µM) | 0.348 | 0.03 µg/mL (≈ 0.081 µM) | 2 µg/mL (≈ 5.4 µM) | 1 µg/mL (≈ 2.7 µM) | 8 µg/mL (≈ 21.6 µM) | 0.06 µg/mL (≈ 0.162 µM) | 16 µg/mL (≈ 43.2 µM) | 2 | 2 µg/mL (≈ 5.4 µM) | 0.25 µg/mL (≈ 0.675 µM) |
| CN1CCN(c2c(N)cc3c(=O)c(C(=O)O)cn(C4CC4)c3c2F)CC1 | 4 µg/mL (≈ 11.1 µM) | 0.06 µg/mL (≈ 0.166 µM) | 0.25 µg/mL (≈ 0.694 µM) | 4 µg/mL (≈ 11.1 µM) | 4 µg/mL (≈ 11.1 µM) | 0.699 | 0.06 µg/mL (≈ 0.166 µM) | 8 µg/mL (≈ 22.2 µM) | 4 µg/mL (≈ 11.1 µM) | 32 µg/mL (≈ 88.8 µM) | 1 µg/mL (≈ 2.77 µM) | 64 µg/mL (≈ 178 µM) | 8 | 2 µg/mL (≈ 5.55 µM) | 0.25 µg/mL (≈ 0.694 µM) |
| CC1CN(c2cc3c(cc2N)c(=O)c(C(=O)O)cn3C2CC2)CCN1 (stereo not given) | 16 µg/mL (≈ 46.7 µM) | 0.03 µg/mL (≈ 0.0876 µM) | 0.25 µg/mL (≈ 0.73 µM) | 4 µg/mL (≈ 11.7 µM) | 16 µg/mL (≈ 46.7 µM) | 0.451 | 0.03 µg/mL (≈ 0.0876 µM) | 4 µg/mL (≈ 11.7 µM) | 16 µg/mL (≈ 46.7 µM) | 32 µg/mL (≈ 93.5 µM) | 0.03 µg/mL (≈ 0.0876 µM) | 32 µg/mL (≈ 93.5 µM) | 10.556 | 2 µg/mL (≈ 5.84 µM) | 0.25 µg/mL (≈ 0.73 µM) |

Source: ChEMBL document CHEMBL1129660, “Studies on 6-aminoquinolones: synthesis and antibacterial evaluation of 6-amino-8-methylquinolones” (J Med Chem, 1996)
